Here are results for two molecules from ChEMBL document CHEMBL1133005, “Improving the oral bioavailability of the iron chelator HBED by breaking the symmetry of the intramolecular H-bond network” (J Med Chem, 2000).

Format in all cases: physicochemical
A short description of data set [1]: Evaluated for ionization constant (pKa5) by titrations performed in presence of MeOH solvent at a dielectric constant of 56. The settings on record: MeOH cosolvent; read-out: pKa5. The method, boiled down: (§1)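 Potentiometric pH titration. The electrode is calibrated with pH 7.00 phosphate buffer. A blank titration before each set standardizes the electrode by a nonlinear semiempirical equation, and readings are converted to the concentration scale pcH = −log[H+]. Runs use varying amounts of MeOH or EtOH cosolvent, and aqueous pKa values are extrapolated by the Yasuda–Shedlovsky method. Low pKa values (pH < 2) are determined by spectrophotometric titration.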

Data set [2] in a line: Evaluated for ionization constant (pKa5) by titrations performed in presence of MeOH solvent at a dielectric constant of 62. Particulars: MeOH cosolvent; read-out: pKa5. An outline of the steps:
as §1

A short description of data set [3]: Evaluated for ionization constant (pKa3) by titrations performed in absence of cosolvent and at a dielectric constant of 78. The settings on record: no cosolvent; read-out: pKa3.
A short description of data set [4]: Evaluated for ionization constant (pKa3) by titrations performed in presence of MeOH solvent at a dielectric constant of 49. The settings on record: MeOH cosolvent; read-out: pKa3. An outline of the steps: (§2)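 pH-metric titration in mixed water/cosolvent media (MeOH or EtOH, depending on the ligand) at several cosolvent proportions, each proportion setting the dielectric constant. Electrode calibrated with pH 7.00 phosphate buffer and standardized after a blank titration by a nonlinear semiempirical fit. Readings were converted to pcH to give concentration-scale constants.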

Data set [5] in a line: Evaluated for ionization constant (pKa3) by titrations performed in presence of MeOH solvent at a dielectric constant of 56. The settings on record: MeOH cosolvent; read-out: pKa3. An outline of the steps:
as §2

Data set [6] can be described thus: Evaluated for ionization constant (pKa3) by titrations performed in presence of MeOH solvent at a dielectric constant of 62. Particulars: MeOH cosolvent; read-out: pKa3. The method, boiled down:
as §2

Data set [7] is described as follows: Evaluated for ionization constant (pKa3) by titrations performed using the method of Yasuda and Shedlovsky. Particulars: read-out: pKa3. The method, boiled down: (§3)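 Aqueous constants were extrapolated by the Yasuda–Shedlovsky method from pH-metric titrations run at several MeOH or EtOH cosolvent levels. Electrode calibrated with pH 7.00 phosphate buffer and standardized after a blank titration. Values are expressed on the pcH (-log[H+]) concentration scale.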

The nature of data set [8]: Evaluated for ionization constant (pKa4) by titrations performed in presence of MeOH solvent at a dielectric constant of 49. Particulars: MeOH cosolvent; read-out: pKa4. The method, boiled down:
as §2

Data set [9] can be described thus: Evaluated for ionization constant (pKa4) by titrations performed in presence of MeOH solvent at a dielectric constant of 56. Particulars: MeOH cosolvent; read-out: pKa4. An outline of the steps:
as §2

Data set [10] in a line: Evaluated for ionization constant (pKa4) by titrations performed in presence of MeOH solvent at a dielectric constant of 62. The settings on record: MeOH cosolvent; read-out: pKa4. An outline of the steps:
as §2

Data set [11] is described as follows: Evaluated for ionization constant (pKa4) by titrations performed in presence of MeOH solvent at a dielectric constant of 78. Particulars: MeOH cosolvent; read-out: pKa4.
Data set [12] can be described thus: Evaluated for ionization constant (pKa4) by titrations performed using the method of Yasuda and Shedlovsky. The settings on record: read-out: pKa4. An outline of the steps:
as §1

A short description of data set [13]: Evaluated for ionization constant (pKa5) by titrations performed in presence of MeOH solvent at a dielectric constant of 49. Particulars: MeOH cosolvent; read-out: pKa5. An outline of the steps: as §1
Data set [14] can be described thus: Evaluated for ionization constant (pKa5) by titrations performed using the method of Yasuda and Shedlovsky. The settings on record: read-out: pKa5. The method, boiled down:
as §1

Data set [15] is described as follows: Evaluated for ionization constant (pKa2) by titrations performed in absence of cosolvent and at a dielectric constant of 78. The settings on record: no cosolvent, dielectric constant 78; read-out: pKa2.
Data set [16] is described as follows: Evaluated for ionization constant (pKa2) by titrations performed in presence of MeOH solvent at a dielectric constant of 49. The settings on record: MeOH cosolvent, dielectric constant 49; read-out: pKa2. The method, boiled down:
as §2

A short description of data set [17]: Evaluated for ionization constant (pKa2) by titrations performed in presence of MeOH solvent at a dielectric constant of 56. The settings on record: MeOH cosolvent, dielectric constant 56; read-out: pKa2. The method, boiled down:
as §2

Data set [18] is described as follows: Evaluated for ionization constant (pKa2) by titrations performed in presence of MeOH solvent at a dielectric constant of 62. The settings on record: MeOH cosolvent, dielectric constant 62; read-out: pKa2. The method, boiled down: as §2
Data set [19] is described as follows: Evaluated for ionization constant (pKa2) by titrations performed using method of Yasuda and Shedlovsky. Particulars: read-out: pKa2. An outline of the steps:
as §3

A short description of data set [20]: Partition coefficient (logP) (chloroform). An outline of the steps:
(§4)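 Free-ligand partition coefficients are measured by the pH-metric technique. This uses two linked titrations: a normal aqueous titration, then a two-phase titration in the presence of the partition solvent.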

Data set [21] can be described thus: Partition coefficient (logP) (cyclohexane). An outline of the steps:
as §4

Data set [22] is described as follows: Partition coefficient (logP). Particulars: octanol/water. An outline of the steps:
as §4

A short description of data set [23]: Evaluated for ionization constant (pKa1) by titrations performed in absence of a cosolvent at a dielectric constant of 78. The settings on record: no cosolvent, dielectric constant 78; read-out: pKa1.
A short description of data set [24]: Evaluated for ionization constant (pKa3) by titrations performed in the presence of EtOH at a dielectric constant of 63. Particulars: EtOH cosolvent; read-out: pKa3. An outline of the steps: as §2
Data set [25] can be described thus: Evaluated for ionization constant (pKa4) by titrations performed in absence of cosolvent and at a dielectric constant of 78. Particulars: no cosolvent; read-out: pKa4.
Data set [26] can be described thus: Evaluated for ionization constant (pKa4) by titrations performed in the presence of EtOH at a dielectric constant of 63. The settings on record: EtOH cosolvent; read-out: pKa4. An outline of the steps:
as §2

Data set [27] can be described thus: Evaluated for ionization constant (pKa5) by titrations performed in absence of cosolvent and at a dielectric constant of 78. The settings on record: no cosolvent; read-out: pKa5. An outline of the steps: as §1
Data set [28] can be described thus: Evaluated for ionization constant (pKa2) by titrations performed in the presence of EtOH at a dielectric constant of 63. The settings on record: EtOH cosolvent, dielectric constant 63; read-out: pKa2. The method, boiled down: as §2
A short description of data set [29]: Evaluated for ionization constant (pKa1) by titrations performed in absence of cosolvent and at a dielectric constant of 78. Particulars: no cosolvent, dielectric constant 78; read-out: pKa1.

With `COC(=O)CN(CCN(CC(=O)[O-])Cc1ccccc1O)Cc1ccccc1O.[Na+]`, the pKa in [1] amounted to 0.97; in data set [2] it was 1.15; in data set [3] it was 7.67; in [4], 7.41; in [5], 7.48; in data set [6], 7.56. Also, the pKa was 7.68 in data set [7]; 2.94 in data set [8]; 2.77 in [9]; 2.68 in [10]; 2.61 in [11]; 2.49 in data set [12]. For the same molecule, the pKa in data set [13] was determined as 0.9; in data set [14], 1.3; in data set [15], 10.9; in [16], 12.2; in data set [17] it was 12.1; in data set [18], 11.8. Moreover, the pKa in [19] was found to be 11.5; in data set [23], 12.1. For the same molecule, the figures for the log partition coefficient (logP) in data set [20], in data set [21] and in data set [22] were -0.29, less than -2 and 0.5, respectively.

In the case of `CCOC(=O)CN(CCN(CC(=O)[O-])Cc1ccccc1O)Cc1ccccc1O.[Na+]`, the pKa in data set [3] is 7.64; in data set [24], 7.5; in data set [25] it was 2.91; in [26] it was 2.75; in data set [27], 0.9; in data set [15], 10.9. Besides, the pKa in data set [28] was 11.4; in data set [29], 12.3. The lipophilicity (logP) was 0.18 in data set [20], -1.3 in data set [21] and 1.15 in [22].
